The values below come from ChEMBL document CHEMBL6083194, “Discovery and evaluation of 3-(2-isocyanobenzyl)-1H-indole derivatives as potential quorum sensing inhibitors for the control of Pseudomonas aeruginosa infections in vitro” (RSC Med Chem, 2024).

For one assay, the system named is HEK-293T. Briefly: Cytotoxicity against human HEK293T cells by CCK8 assay. It is filed as functional, cell-based. In short, it runs like this:
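HEK293T cell viability by CCK-8; IC50 determined.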

Assay [1] in a line: Inhibition of quorum sensing system in Pseudomonas aeruginosa PAO1 assessed as reduction in 3-oxo-C12-HSL level at 12.5 ug/ml incubated for 24 hrs by LC-MS/MS method. Conditions: dose 12.5 µg/ml.
For assay [2], the system named is Pseudomonas aeruginosa. The experiment in a line: Downregulation of PA5439 gene expression in Pseudomonas aeruginosa PAO1 assessed as fold decrease at 25 ug/ml by RT-qPCR analysis. It is filed as functional. Conditions: dose 25 µg/ml.
Assay [3] can be described thus: Inhibition of quorum sensing system in Pseudomonas aeruginosa PAO1 assessed as reduction in C4-HSL level at 12.5 ug/ml incubated for 24 hrs by LC-MS/MS method. Conditions: dose 12.5 µg/ml.
For assay [4], the system named is Pseudomonas aeruginosa. The experiment in a line: Inhibition of biofilm formation in Pseudomonas aeruginosa PAO1 at 1/2 times MIC incubated for 24 hrs crystal violet staining based SEM assay. It is filed as functional.
Assay [5] can be described thus: Inhibition of quorum sensing system in Pseudomonas aeruginosa PAO1. In short, it runs like this: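 Plate screen. CV026 grown overnight in LB with 50 μg ml−1 kanamycin; 15 μl seeded into 15 ml LB agar (1.0% agarose) containing 20 μM C4-HSL. PAO1 plates run in parallel. Test colonies inoculated by toothpick, incubated overnight at 37 °C. Ring of colourless viable cells around the colony scored as inhibition.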

Assay [6] can be described thus: Inhibition of quorum sensing system in Pseudomonas aeruginosa PAO1 assessed as reduction in C4-HSL level at 50 ug/ml incubated for 24 hrs by LC-MS/MS method. Conditions: dose 50.0 µg/ml.
The test system of assay [7] is Pseudomonas aeruginosa. The experiment in a line: Inhibition of pyocyanin production in Pseudomonas aeruginosa PAO1 at 1/2 time MIC incubated for 18 hrs. It is filed as functional. An outline of the steps:
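Overnight PAO1 in LB diluted to OD600 = 0.05, subcultured 5–7 h to mid-log, rediluted to OD600 = 0.05. 5 mL with compound grown 18 h at 37 °C, 200 rpm. Supernatant extracted with 3 mL chloroform, back-extracted into 0.2 M HCl, absorbance at 520 nm.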

Assay [8] concerns Pseudomonas aeruginosa. The experiment in a line: Downregulation of rhlR gene expression in Pseudomonas aeruginosa PAO1 assessed as fold decrease at 25 ug/ml by RT-qPCR analysis. It is filed as functional. The conditions noted are these: dose 25 µg/ml. (In qPCR the cycle at which signal appears reflects the starting amount.)
In assay [9] the test system is Pseudomonas aeruginosa. The experiment in a line: Anti-virulence effect in Pseudomonas aeruginosa PAO1 assessed as inhibition of pyocyanin production at 12.5 ug/ml. It is filed as functional. Also noted: scale not given: the % may be the effect or the level left. The conditions noted are these: dose 12.5 µg/ml. An outline of the steps:
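Overnight PAO1 culture in LB at 37 °C, diluted to OD600 0.05 and subcultured 5–7 h to mid-log phase, then re-diluted to OD600 0.05. Grown 18 h at 37 °C and 200 rpm with compound (6.25, 12.5, 25 μg mL−1) or DMSO. Supernatant extracted into chloroform, back-extracted into 0.2 M HCl, read at 520 nm.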

Assay [10] concerns Pseudomonas aeruginosa. Briefly: Downregulation of rhlI gene expression in Pseudomonas aeruginosa PAO1 assessed as fold decrease at 25 ug/ml by RT-qPCR analysis. Conditions: dose 25 µg/ml. It is filed as functional.
Assay [11] relates to Pseudomonas aeruginosa. The experiment in a line: Anti-virulence effect in Pseudomonas aeruginosa PAO1 assessed as inhibition of EPS production at 25 ug/ml. It is filed as functional. On the set-up: scale not given: the % may be the effect or the level left. The conditions noted are these: dose 25 µg/ml. An outline of the steps: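 PAO1 grown with compound (6.25–25 μg mL−1) in 24-well plates for 24 h at 37 °C and 180 rpm; DMSO and RSV (25 μg mL−1) as controls. Biofilms washed with water, then treated with 0.9% NaCl, 5% phenol and 0.2% hydrazine sulfate. Held 1 h in the dark, read at OD490. Three independent experiments.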

Assay [12] concerns Pseudomonas aeruginosa. The experiment in a line: Downregulation of lasI gene expression in Pseudomonas aeruginosa PAO1 assessed as fold decrease at 25 ug/ml by RT-qPCR analysis. It is filed as functional. Conditions: dose 25 µg/ml.
The nature of assay [13]: Inhibition of quorum sensing system in Pseudomonas aeruginosa PAO1 assessed as reduction in 3-oxo-C12-HSL level at 6.25 to 25 ug/ml incubated for 24 hrs by LC-MS/MS method. The conditions noted are these: dose 6.25-25 µg/ml.
Assay [14] deals with Pseudomonas aeruginosa. The experiment in a line: Inhibition of rhamnolipid production in Pseudomonas aeruginosa PAO1 at 1/2 to 1/4 times MIC by orcinol method. It is filed as functional, organism-based. In short, it runs like this: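 Overnight PAO1 diluted 1:100 into LB with compound, 37 °C, 180 rpm; DMSO control. Supernatant (100 μL) mixed with 900 μL 0.19% orcinol in 53% H2SO4, heated 30 min at 80 °C, cooled, read at 421 nm.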

As a reminder, the IC50 is the concentration that inhibits the measured activity by half. As usually defined, the inhibition is the relative decrease from the control value, in per cent.

Activity calls are given as the source filed them. No cut-off for these calls is given here.

In the assay with HEK-293T, `Cc1cccc(C#N)c1Cc1c[nH]c2ccccc12` had an IC50 of 59 µM. The inhibition is 72% in [1], 61% in [3], “Active; Strong Inhibition Observed” in assay [5] and 19% in [6]. Besides, the “fold change (FC)” value with Pseudomonas aeruginosa [2] is listed as 10.87; in the assay with Pseudomonas aeruginosa [8] it was 9.71; in the assay on Pseudomonas aeruginosa [10] it was 7.3; in the assay on Pseudomonas aeruginosa [12], 5. For the same molecule, the “inhibition (INH)” value worked out at 52% in the assay on Pseudomonas aeruginosa [4] and 64% in the assay on Pseudomonas aeruginosa [7]. The Activity came out at 57% in the assay on Pseudomonas aeruginosa [9] and 37% in the assay with Pseudomonas aeruginosa [11]. The inhibition result (in assay [13]; in the assay on Pseudomonas aeruginosa [14]) was “Active” each time.
